Experimental data pooled from the literature.
Compare with care: the assays were run in different laboratories.
FLT3: Receptor-type tyrosine-protein kinase FLT3 (FLT3, Homo sapiens, UniProt P36888)
FLT3 N841I: Receptor-type tyrosine-protein kinase FLT3 (FLT3, Homo sapiens, UniProt P36888, N841I)

CC(C)(C)c1cc(C=C(C#N)C#N)cc(Br)c1O — remaining activity (FLT3; enzyme activity; inhibitor; 0.5 µM): 102%
N#CC1(c2ccccn2)CCN(Cc2cc(C(=O)O)c(=O)n3ccccc23)CC1 — remaining binding (Receptor-type tyrosine-protein kinase FLT3 (FLT3, Homo sapiens, UniProt P36888, F691L/ITD); cell-free assay; competition with immobilised ligand; 1 µM): 100%
Cc1nn(C)cc1-c1nc2c(N3CCN(Cc4ccc(Cl)cc4)CC3)c(Cl)cnc2[nH]1 — remaining binding (FLT3 N841I; binding; competition with immobilised ligand; 1 µM): 0%
C#Cc1n[nH]c2c(-c3cn(C(C)c4ccccn4)c(=O)[nH]c3=O)cc(F)cc12 (centres unmarked) — inhibition (FLT3; enzyme activity; inhibitor; 1 µM): 8%
Nc1ncc(-c2nc(N3CCOCC3)nc(N3CCOCC3)n2)c(C(F)F)n1 — remaining binding (FLT3 N841I; binding; competition with immobilised ligand; 10 µM): 46%
Cn1cc(-c2cc(F)cc(N3CCn4c(cc5c4CCCC5)C3=O)c2CO)cc(Nc2ccc(N3CCN(C4COC4)CC3)cn2)c1=O — inhibition (FLT3; enzyme activity; inhibitor; 0.1 µM): 12%
O=c1[nH]c2ccccc2n1C1CCN(Cc2ccc(-c3[nH]c4cc5ncnc5cc4nc3-c3ccccc3)cc2)CC1 — remaining signal (FLT3; cell-free assay; 0.5 µM): 94.6%
Cn1cc(-c2cccc(N3CCc4c(sc5c4CC(C)(C)C5)C3=O)c2CO)cc(Nc2ccncn2)c1=O — inhibition (FLT3; enzyme activity; inhibitor; 1 µM): -6%
C#Cc1n[nH]c2c(-c3cn([C@@H](C)c4ccccc4)c(=O)[nH]c3=O)cc(F)cc12 — inhibition (FLT3; enzyme activity; inhibitor; 0.1 µM): 4.9%
COc1ncccc1-c1cnn2ccc(N3CCN(C(=O)OC(C)C)CC3)nc12 — remaining binding (FLT3; binding; competition with immobilised ligand; 1 µM): 100%
Cn1cncc1[C@@](O)(COc1ccc(C#N)cc1-c1ccc(OC(F)(F)F)cc1)c1ccc(C#N)cc1 — remaining binding (Receptor-type tyrosine-protein kinase FLT3 (FLT3, Homo sapiens, UniProt P36888, ITD); cell-free assay; competition with immobilised ligand; 1 µM): 89%
